B1: Osa-1-4 twister ribozyme (parent)
chain: CCGCCUAACACUGCCAAUGCCGGUCCCAAGCCCGGAUAAAAGUGGAGGGGGCGG

Variants of: B1
Assay: self-cleavage, relative activity (ratio to wild type); higher = more cleavage; co-transcriptional
In short: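 Values are relative activity: the fraction cleaved, normalised to wild type. A doped DNA template for a 54-nucleotide twister ribozyme from Oryza sativa had 97 % wild-type base and 1 % of each other base at the 48 positions downstream of the cleavage site. The RNA was transcribed in vitro for 2 h at 37 °C so that it could cleave itself co-transcriptionally, then sequenced deeply, with cleavage status scored from the presence or absence of upstream sequence in reads.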
Work on A10G G13C yielded a self-cleavage of 0.03.
With A10G G51C the self-cleavage was 0.08.
In the case of A10G G51A, the self-cleavage is reported as 0.28.
Variant A10G G51U has a self-cleavage of 0.18.
Work on A10U A39U yielded a self-cleavage of 0.12.
A10U A39G gave a self-cleavage of 0.08.
In the case of A10U A39C, the self-cleavage is reported as 0.04.
Variant A10U G50A has a self-cleavage of 0.05.
With A10U G50C the self-cleavage was 0.03.
With A10U G50U the self-cleavage was 0.04.
C11A G51C showed a self-cleavage of 0.04.
For C11A G51A, the self-cleavage was 0.17.
In the case of C11A G51U, the self-cleavage is reported as 0.06.
A10G G35A gave a self-cleavage of 0.41.
Variant A10G G35C has a self-cleavage of 0.13.
Variant A10G G35U has a self-cleavage of 0.4.
A10U A7U gave a self-cleavage of 0.03.
With A10U A7G the self-cleavage was 0.08.
For A10U A7C, the self-cleavage was 0.02.
Variant A10U A46G has a self-cleavage of 0.
A10U A46U showed a self-cleavage of 0.03.
With A10U A46C the self-cleavage was 0.02.
A10U G44A showed a self-cleavage of 0.03.
Work on A10U G44U yielded a self-cleavage of 0.08.
A10U G44C gave a self-cleavage of 0.09.
A10U C25A showed a self-cleavage of 0.03.
For A10U C25G, the self-cleavage was 0.02.
A10U C25U gave a self-cleavage of 0.05.
A10G G50C gave a self-cleavage of 0.82.
A10G G50A gave a self-cleavage of 0.49.
Work on A10G G50U yielded a self-cleavage of 0.98.
Variant A10U A28U has a self-cleavage of 0.05.
For A10U A28C, the self-cleavage was 0.03.
Work on A10U A28G yielded a self-cleavage of 0.04.
Variant A10G C26G has a self-cleavage of 0.18.
Variant A10G C26U has a self-cleavage of 0.5.
In the case of A10G C26A, the self-cleavage is reported as 0.04.
With A10G U24C the self-cleavage was 0.1.
A10G U24A showed a self-cleavage of 0.09.
With A10G U24G the self-cleavage was 0.04.
A10U G13U gave a self-cleavage of 0.
A10U G13A gave a self-cleavage of 0.01.
Work on A10U G13C yielded a self-cleavage of 0.01.
For A10U U12A, the self-cleavage was 0.05.
A10U U12G gave a self-cleavage of 0.02.
Variant A10U U12C has a self-cleavage of 0.02.
Work on C11A G35A yielded a self-cleavage of 0.4.
Variant C11A G35U has a self-cleavage of 0.37.
With C11A G35C the self-cleavage was 0.09.
C11A G34C gave a self-cleavage of 0.07.
C11A G34A showed a self-cleavage of 0.16.
In the case of C11A G34U, the self-cleavage is reported as 0.11.
Work on A10G G19C yielded a self-cleavage of 0.09.
With A10G G19U the self-cleavage was 0.13.
For A10G G19A, the self-cleavage was 0.28.
Variant A10G C32G has a self-cleavage of 0.15.
Variant A10G C32U has a self-cleavage of 0.1.
Work on A10G C32A yielded a self-cleavage of 0.07.
Variant C11A U24G has a self-cleavage of 0.07.
With C11A U24A the self-cleavage was 0.05.
C11A U24C gave a self-cleavage of 0.06.
Work on C11A C25U yielded a self-cleavage of 0.18.
C11A C25G gave a self-cleavage of 0.05.
C11A C25A showed a self-cleavage of 0.11.
A10G U37C showed a self-cleavage of 0.95.
Variant A10G U37A has a self-cleavage of 0.67.
Variant A10G U37G has a self-cleavage of 0.87.
Work on A10U C21U yielded a self-cleavage of 0.07.
With A10U C21A the self-cleavage was 0.03.
For A10U C21G, the self-cleavage was 0.02.
Variant A10G C27A has a self-cleavage of 0.12.
With A10G C27U the self-cleavage was 0.1.
For A10G C27G, the self-cleavage was 0.07.
A10G G34U gave a self-cleavage of 0.14.
With A10G G34C the self-cleavage was 0.12.
In the case of A10G G34A, the self-cleavage is reported as 0.24.
Variant A10G C25U has a self-cleavage of 0.4.
A10G C25G showed a self-cleavage of 0.08.
A10G C25A showed a self-cleavage of 0.07.
For A10U G47C, the self-cleavage was 0.02.
For A10U G47A, the self-cleavage was 0.02.
In the case of A10U G47U, the self-cleavage is reported as 0.02.
A10G G22U gave a self-cleavage of 0.16.
For A10G G22C, the self-cleavage was 0.05.
A10G G22A showed a self-cleavage of 0.38.
A10G G54C showed a self-cleavage of 0.85.
With A10G G54A the self-cleavage was 0.9.
Work on A10G G54U yielded a self-cleavage of 0.89.
A10U G23U gave a self-cleavage of 0.01.
In the case of A10U G23A, the self-cleavage is reported as 0.03.
A10U G23C showed a self-cleavage of 0.02.
C11A G22A gave a self-cleavage of 0.24.
C11A G22U showed a self-cleavage of 0.07.
Work on C11A G22C yielded a self-cleavage of 0.04.
In the case of A10U G45U, the self-cleavage is reported as 0.02.
Variant A10U G45C has a self-cleavage of 0.02.
For A10U G45A, the self-cleavage was 0.03.
With C11A G13U the self-cleavage was 0.04.
Work on C11A G13A yielded a self-cleavage of 0.03.
In the case of C11A G13C, the self-cleavage is reported as 0.03.
With A10U G53U the self-cleavage was 0.03.
Variant A10U G53A has a self-cleavage of 0.04.
Work on A10U G53C yielded a self-cleavage of 0.02.
Work on A10G G48U yielded a self-cleavage of 0.06.
A10G G48A gave a self-cleavage of 0.07.
A10G G48C gave a self-cleavage of 0.06.
Work on C11A G50A yielded a self-cleavage of 0.3.
In the case of C11A G50C, the self-cleavage is reported as 0.57.
Variant C11A G50U has a self-cleavage of 0.77.
With A10U C26U the self-cleavage was 0.04.
For A10U C26G, the self-cleavage was 0.05.
In the case of A10U C26A, the self-cleavage is reported as 0.01.
With A10U A38G the self-cleavage was 0.07.
Work on A10U A38U yielded a self-cleavage of 0.05.
With A10U A38C the self-cleavage was 0.06.
For C11A U37A, the self-cleavage was 0.48.
A10U A40C gave a self-cleavage of 0.01.
Variant A10U A40U has a self-cleavage of 0.05.
A10U A40G gave a self-cleavage of 0.05.
With A10U U18A the self-cleavage was 0.03.
For A10U U18G, the self-cleavage was 0.07.
Variant A10U U18C has a self-cleavage of 0.05.
A10U C14A gave a self-cleavage of 0.02.
A10U C14G showed a self-cleavage of 0.03.
For A10U C14U, the self-cleavage was 0.04.
Work on A10U A36G yielded a self-cleavage of 0.05.
A10U A36U gave a self-cleavage of 0.04.
For A10U A36C, the self-cleavage was 0.03.
With C11A G53C the self-cleavage was 0.04.
Work on C11A G53A yielded a self-cleavage of 0.49.
Variant C11A G53U has a self-cleavage of 0.09.
C11A G54A showed a self-cleavage of 0.62.
In the case of C11A G54U, the self-cleavage is reported as 0.71.
For C11A G54C, the self-cleavage was 0.66.
Variant C11A C14G has a self-cleavage of 0.1.
C11A C14U showed a self-cleavage of 0.15.
For C11A C14A, the self-cleavage was 0.07.
Variant A10G G45A has a self-cleavage of 0.17.
A10G G45C gave a self-cleavage of 0.06.
A10G G45U showed a self-cleavage of 0.1.
Work on A10G G42U yielded a self-cleavage of 0.06.
In the case of A10G G42C, the self-cleavage is reported as 0.12.
Work on A10G G42A yielded a self-cleavage of 0.22.
A10G G47U showed a self-cleavage of 0.12.
For A10G G47C, the self-cleavage was 0.07.
Variant A10G G47A has a self-cleavage of 0.13.
In the case of C11A U18A, the self-cleavage is reported as 0.67.
In the case of C11A U18G, the self-cleavage is reported as 0.64.
Work on C11A U18C yielded a self-cleavage of 0.43.
Work on A10U C15A yielded a self-cleavage of 0.03.
Variant A10U C15U has a self-cleavage of 0.04.
In the case of A10U C15G, the self-cleavage is reported as 0.03.
A10G C52U gave a self-cleavage of 0.95.
Work on A10G C52G yielded a self-cleavage of 0.75.
Work on A10G C52A yielded a self-cleavage of 0.92.
In the case of C11A G19U, the self-cleavage is reported as 0.06.
Work on C11A G19A yielded a self-cleavage of 0.11.
Variant C11A G19C has a self-cleavage of 0.04.
Variant A10U U24A has a self-cleavage of 0.03.
Variant A10U U24G has a self-cleavage of 0.01.
In the case of A10U U24C, the self-cleavage is reported as 0.02.
With A10U C20G the self-cleavage was 0.03.
Work on A10U C20A yielded a self-cleavage of 0.05.
For A10U C20U, the self-cleavage was 0.05.
With A10U C27G the self-cleavage was 0.04.
Variant A10U C27U has a self-cleavage of 0.05.
In the case of A10U C27A, the self-cleavage is reported as 0.02.

Reference: the RNAGym collection of RNA variant scans (doi:10.1002/anie.201605470)
